Results as given in ChEMBL document CHEMBL5724801, “EUbOPEN Chemogenomics Library - Multiplex” (2024).
“And” between values parts separate entries of the source, which are not always exact repeats. Equal entries are not always repeated.

Test system: HEK-293T
Test: Multiplex assay against HEK293T
Assay type: toxicity, cell-based
Details: human
How it was run: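 Imaging took place on a CQ1 microscope at 37°C and 5% CO2 once compound had been added to live cells stained at seeding with Hoechst33342, BioTracker Green Microtubule Cytoskeleton Dye, MitoTracker Red and Annexin V Alexa Fluor 680. CellPathfinder machine-learning gating classed cells as Hoechst high-intensity objects or normal cells, classed normal cells as having healthy, pyknosed or fragmented nuclei, and classed pyknosed cells as mitotic or apoptotic. Tubulin, mitochondrial-mass and membrane-permeability phenotypes are per cents of the healthy-nucleus cells.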

[1] = 12 h, 1 µM, compound concentration 1 uM
[2] = 12 h, 10 µM, compound concentration 10 uM
[3] = 24 h, 1 µM, compound concentration 1 uM
[4] = 24 h, 10 µM, compound concentration 10 uM
[5] = 48 h, 1 µM, compound concentration 1 uM
[6] = 48 h, 10 µM, compound concentration 10 uM

CNC[C@H](O)c1ccc(O)c(O)c1 [EPINEPHRINE]
Population Apoptotic (%) [1]: 20% and 56%
Population Fragmented Nuclei (%) [1]: 6%
Population Healthy Nuclei (%) [1]: 81%
Population Hoechst High Intensity Objects (%) [1]: 7% and 6%
Population Membrane Permeable-Phenotype (%) [1]: 0%
Population Mitochondria Different-Phenotype (%) [1]: 31% and 65%
Population Mitotic Cells (%) [1]: 80% and 43%
Population Normal (%) [1]: 92% and 93%
Population Pyknosed Nuclei (%) [1]: 11%
Population Tubulin-Different-Phenotype (%) [1]: 26% and 27%
Population Apoptotic (%) [2]: 55% and 56%
Population Fragmented Nuclei (%) [2]: 12% and 11%
Population Healthy Nuclei (%) [2]: 75% and 61%
Population Membrane Permeable-Phenotype (%) [2]: 1% and 0%
Population Mitochondria Different-Phenotype (%) [2]: 65% and 62%
Population Mitotic Cells (%) [2]: 44% and 43%
Population Normal (%) [2]: 90% and 59%
Population Pyknosed Nuclei (%) [2]: 11% and 26%
Population Tubulin-Different-Phenotype (%) [2]: 39% and 25%
Population Apoptotic (%) [3]: 19% and 36%
Population Fragmented Nuclei (%) [3]: 9%
Population Healthy Nuclei (%) [3]: 80%
Population Hoechst High Intensity Objects (%) [3]: 5% and 7%
Population Membrane Permeable-Phenotype (%) [3]: 0% and 1%
Population Mitochondria Different-Phenotype (%) [3]: 25% and 41%
Population Mitotic Cells (%) [3]: 80% and 63%
Population Normal (%) [3]: 94% and 92%
Population Pyknosed Nuclei (%) [3]: 9% and 10%
Population Tubulin-Different-Phenotype (%) [3]: 21% and 18%
Population Apoptotic (%) [4]: 50% and 80%
Population Fragmented Nuclei (%) [4]: 13% and 11%
Population Healthy Nuclei (%) [4]: 75% and 71%
Population Membrane Permeable-Phenotype (%) [4]: 0%
Population Mitochondria Different-Phenotype (%) [4]: 50% and 43%
Population Mitotic Cells (%) [4]: 50% and 19%
Population Normal (%) [4]: 91% and 60%
Population Pyknosed Nuclei (%) [4]: 11% and 17%
Population Tubulin-Different-Phenotype (%) [4]: 36% and 25%
Population Apoptotic (%) [5]: 16% and 35%
Population Fragmented Nuclei (%) [5]: 11% and 12%
Population Healthy Nuclei (%) [5]: 81% and 78%
Population Hoechst High Intensity Objects (%) [5]: 3%
Population Membrane Permeable-Phenotype (%) [5]: 1%
Population Mitochondria Different-Phenotype (%) [5]: 13% and 24%
Population Mitotic Cells (%) [5]: 83% and 64%
Population Normal (%) [5]: 96%
Population Pyknosed Nuclei (%) [5]: 7% and 8%
Population Tubulin-Different-Phenotype (%) [5]: 9% and 15%
Population Apoptotic (%) [6]: 33% and 69%
Population Fragmented Nuclei (%) [6]: 21% and 17%
Population Healthy Nuclei (%) [6]: 72% and 67%
Population Membrane Permeable-Phenotype (%) [6]: 0%
Population Mitochondria Different-Phenotype (%) [6]: 25% and 34%
Population Mitotic Cells (%) [6]: 66% and 30%
Population Normal (%) [6]: 96% and 78%
Population Pyknosed Nuclei (%) [6]: 5% and 14%
Population Tubulin-Different-Phenotype (%) [6]: 11% and 13%

CN[C@@H](C)C(=O)N[C@H](C(=O)N1CCC[C@H]1C(=O)Nc1snnc1-c1ccccc1)C1CCCCC1 [GDC-0152]
Population Apoptotic (%) [1]: 31% and 60%
Population Fragmented Nuclei (%) [1]: 5%
Population Healthy Nuclei (%) [1]: 78% and 79%
Population Hoechst High Intensity Objects (%) [1]: 5% and 7%
Population Membrane Permeable-Phenotype (%) [1]: 0%
Population Mitochondria Different-Phenotype (%) [1]: 41% and 62%
Population Mitotic Cells (%) [1]: 68% and 39%
Population Normal (%) [1]: 94% and 92%
Population Pyknosed Nuclei (%) [1]: 15% and 14%
Population Tubulin-Different-Phenotype (%) [1]: 35% and 26%
Total Cell Count [1]: 444 and 314
Population Apoptotic (%) [2]: 50% and 72%
Population Fragmented Nuclei (%) [2]: 6% and 7%
Population Healthy Nuclei (%) [2]: 73%
Population Hoechst High Intensity Objects (%) [2]: 13% and 20%
Population Membrane Permeable-Phenotype (%) [2]: 0%
Population Mitochondria Different-Phenotype (%) [2]: 78% and 89%
Population Mitotic Cells (%) [2]: 49% and 28%
Population Normal (%) [2]: 86% and 80%
Population Pyknosed Nuclei (%) [2]: 20% and 18%
Population Tubulin-Different-Phenotype (%) [2]: 78% and 72%
Total Cell Count [2]: 362 and 330
Population Apoptotic (%) [3]: 30% and 38%
Population Fragmented Nuclei (%) [3]: 8% and 5%
Population Healthy Nuclei (%) [3]: 80% and 82%
Population Hoechst High Intensity Objects (%) [3]: 4% and 6%
Population Membrane Permeable-Phenotype (%) [3]: 1% and 0%
Population Mitochondria Different-Phenotype (%) [3]: 28% and 53%
Population Mitotic Cells (%) [3]: 69% and 61%
Population Normal (%) [3]: 95% and 93%
Population Pyknosed Nuclei (%) [3]: 10% and 12%
Population Tubulin-Different-Phenotype (%) [3]: 23% and 22%
Total Cell Count [3]: 601 and 387
Population Apoptotic (%) [4]: 45% and 60%
Population Fragmented Nuclei (%) [4]: 10% and 12%
Population Healthy Nuclei (%) [4]: 71% and 68%
Population Hoechst High Intensity Objects (%) [4]: 7% and 21%
Population Membrane Permeable-Phenotype (%) [4]: 0%
Population Mitochondria Different-Phenotype (%) [4]: 74% and 80%
Population Mitotic Cells (%) [4]: 54% and 40%
Population Normal (%) [4]: 92% and 78%
Population Pyknosed Nuclei (%) [4]: 17% and 19%
Population Tubulin-Different-Phenotype (%) [4]: 69% and 58%
Total Cell Count [4]: 454 and 400
Population Apoptotic (%) [5]: 31% and 40%
Population Fragmented Nuclei (%) [5]: 12% and 10%
Population Healthy Nuclei (%) [5]: 78% and 82%
Population Hoechst High Intensity Objects (%) [5]: 4% and 3%
Population Membrane Permeable-Phenotype (%) [5]: 1%
Population Mitochondria Different-Phenotype (%) [5]: 22% and 29%
Population Mitotic Cells (%) [5]: 68% and 60%
Population Normal (%) [5]: 95% and 96%
Population Pyknosed Nuclei (%) [5]: 9% and 6%
Population Tubulin-Different-Phenotype (%) [5]: 16%
Total Cell Count [5]: 928 and 603
Population Apoptotic (%) [6]: 47% and 60%
Population Fragmented Nuclei (%) [6]: 12%
Population Healthy Nuclei (%) [6]: 73% and 70%
Population Hoechst High Intensity Objects (%) [6]: 16% and 21%
Population Membrane Permeable-Phenotype (%) [6]: 0%
Population Mitochondria Different-Phenotype (%) [6]: 74% and 76%
Population Mitotic Cells (%) [6]: 52% and 39%
Population Normal (%) [6]: 83% and 78%
Population Pyknosed Nuclei (%) [6]: 13% and 17%
Population Tubulin-Different-Phenotype (%) [6]: 55% and 52%
Total Cell Count [6]: 538 and 417

CSc1nc(NC2CCCC2)c([N+](=O)[O-])c(NC2CCCC2)n1 [GS-39783]
Population Apoptotic (%) [1]: 45% and 40%
Population Fragmented Nuclei (%) [1]: 11% and 3%
Population Healthy Nuclei (%) [1]: 74% and 85%
Population Hoechst High Intensity Objects (%) [1]: 8% and 4%
Population Membrane Permeable-Phenotype (%) [1]: 0%
Population Mitochondria Different-Phenotype (%) [1]: 41% and 68%
Population Mitotic Cells (%) [1]: 54% and 59%
Population Normal (%) [1]: 91% and 95%
Population Pyknosed Nuclei (%) [1]: 14% and 11%
Population Tubulin-Different-Phenotype (%) [1]: 30% and 27%
Total Cell Count [1]: 346 and 301
Population Apoptotic (%) [2]: 29% and 40%
Population Fragmented Nuclei (%) [2]: 6% and 5%
Population Healthy Nuclei (%) [2]: 81% and 84%
Population Hoechst High Intensity Objects (%) [2]: 6% and 5%
Population Membrane Permeable-Phenotype (%) [2]: 0%
Population Mitochondria Different-Phenotype (%) [2]: 50% and 68%
Population Mitotic Cells (%) [2]: 70% and 60%
Population Normal (%) [2]: 93% and 94%
Population Pyknosed Nuclei (%) [2]: 12% and 10%
Population Tubulin-Different-Phenotype (%) [2]: 40% and 29%
Total Cell Count [2]: 449 and 406
Population Apoptotic (%) [3]: 30% and 38%
Population Fragmented Nuclei (%) [3]: 12% and 7%
Population Healthy Nuclei (%) [3]: 76% and 84%
Population Hoechst High Intensity Objects (%) [3]: 7% and 8%
Population Membrane Permeable-Phenotype (%) [3]: 0%
Population Mitochondria Different-Phenotype (%) [3]: 25% and 51%
Population Mitotic Cells (%) [3]: 69% and 61%
Population Normal (%) [3]: 92% and 91%
Population Pyknosed Nuclei (%) [3]: 11% and 7%
Population Tubulin-Different-Phenotype (%) [3]: 19%
Total Cell Count [3]: 492 and 360
Population Apoptotic (%) [4]: 27% and 37%
Population Fragmented Nuclei (%) [4]: 11% and 8%
Population Healthy Nuclei (%) [4]: 78% and 83%
Population Hoechst High Intensity Objects (%) [4]: 5% and 6%
Population Membrane Permeable-Phenotype (%) [4]: 1% and 0%
Population Mitochondria Different-Phenotype (%) [4]: 30% and 52%
Population Mitotic Cells (%) [4]: 72% and 62%
Population Normal (%) [4]: 94% and 93%
Population Pyknosed Nuclei (%) [4]: 10% and 7%
Population Tubulin-Different-Phenotype (%) [4]: 30% and 28%
Total Cell Count [4]: 553 and 474
Population Apoptotic (%) [5]: 35% and 30%
Population Fragmented Nuclei (%) [5]: 15% and 13%
Population Healthy Nuclei (%) [5]: 74% and 77%
Population Hoechst High Intensity Objects (%) [5]: 3% and 6%
Population Membrane Permeable-Phenotype (%) [5]: 1% and 0%
Population Mitochondria Different-Phenotype (%) [5]: 22% and 32%
Population Mitotic Cells (%) [5]: 64% and 69%
Population Normal (%) [5]: 96% and 93%
Population Pyknosed Nuclei (%) [5]: 9% and 8%
Population Tubulin-Different-Phenotype (%) [5]: 22% and 24%
Total Cell Count [5]: 775 and 505
Population Apoptotic (%) [6]: 17% and 30%
Population Fragmented Nuclei (%) [6]: 14% and 13%
Population Healthy Nuclei (%) [6]: 78% and 77%
Population Hoechst High Intensity Objects (%) [6]: 3% and 5%
Population Membrane Permeable-Phenotype (%) [6]: 1% and 0%
Population Mitochondria Different-Phenotype (%) [6]: 27% and 35%
Population Mitotic Cells (%) [6]: 82% and 69%
Population Normal (%) [6]: 96% and 94%
Population Pyknosed Nuclei (%) [6]: 7% and 8%
Population Tubulin-Different-Phenotype (%) [6]: 21%
Total Cell Count [6]: 856 and 647
